Drawing on ChEMBL document CHEMBL1153308 (Bioorg Med Chem Lett, 2009), this text covers IC50 for eight compounds.

Some results are limits rather than exact numbers.

Assay [1] can be described thus: Inhibition of HCV RNA dependent RNA polymerase. Also noted: species or system Hepacivirus hominis.
Assay [2] concerns the target T1, Replicase polyprotein 1ab (Severe acute respiratory syndrome-related coronavirus, UniProt P0C6X7). In words: Inhibition of SCV helicase assessed as duplex-DNA unwinding by FRET based assay. The method, boiled down: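 Substrate was 25-bp dsDNA with a 20-dT 5′-overhang. SCV helicase (150 nM in 20 mM HEPES pH 7.4) preincubated with compounds for 5 min at rt. Started with 5X reaction solution (5 mM MgCl2, 45 mM ATP, 25 mM DTT, 100 nM dsDNA substrate as 5X concentrations), then 2 min at 37 °C. Stopped with EDTA plus unmodified trap oligomer, with FRET read-out.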

In assay [3] the target is T1, Replicase polyprotein 1ab. Briefly: Inhibition of ATPase activity of SCV helicase assessed as phosphate release by colorimetric assay. An outline of the steps:
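Purified SCV NTPase/helicase (400 nM in 50 mM Tris/HCl pH 6.6) preincubated with compounds for 5 min at rt. Stopped with malachite green/molybdate reagent in 1 M HCl. A620 read after 5 min, with phosphate from a standard curve.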

The IC50 is the concentration that inhibits the measured activity by half. With `O=C(O)/C(O)=C/C(=O)c1cccc(NCc2ccccc2)c1`, the IC50 in assay [1] was 0.96 µM; in assay [2] it was 5.4 µM; in assay [3], more than 50 µM.
Consider `O=C(O)/C(O)=C/C(=O)c1ccc(OCc2ccccc2)cc1`, for which the IC50 in assay [1] worked out at 0.96 µM; in assay [2], 39.9 µM; in assay [3] it was 41.3 µM.
With `O=C(O)/C(O)=C/C(=O)c1ccc(OCc2ccc(Cl)cc2)cc1`, the IC50 in assay [1] is 0.96 µM; in assay [2], more than 50 µM; in assay [3], more than 50 µM.
Turning to `O=C(O)/C(O)=C/C(=O)c1cccc(OCc2ccccc2)c1`, the IC50 in assay [1] is 0.96 µM; in assay [2] it was more than 50 µM; in assay [3], more than 50 µM.
On to `O=C(O)/C(O)=C/C(=O)c1cccc(OCc2ccc(Cl)cc2)c1`, for which the values for the IC50 in assay [1], in assay [2] and in assay [3] were 0.96 µM, 13.6 µM and 24.4 µM, respectively.
For the compound `O=C(O)/C(O)=C/C(=O)c1ccccc1OCc1ccc(Cl)cc1`, the values for the IC50 in assay [1], in assay [2] and in assay [3] were 0.96 µM, 28.7 µM and more than 50 µM, respectively.
With `O=C(O)/C(O)=C/C(=O)c1ccccc1OCc1ccccc1`, the IC50 was 0.96 µM in assay [1], more than 50 µM in assay [2] and more than 50 µM in assay [3].
On to `O=C(O)/C(O)=C/C(=O)c1cccc(NCc2ccc(Cl)cc2)c1`, for which the IC50 in assay [1] is 0.96 µM; in assay [2], 11 µM; in assay [3], more than 50 µM.
